According to ChEMBL document CHEMBL1142373 (J Med Chem, 2008):
pIC50: −log10 of the molar value. ≈ marks a conversion by molar mass, not a printed value.

Tests used:
Plasmodium falciparum [1] = assay: Antiplasmodial activity against chloroquine-sensitive Plasmodium falciparum 3D7 by [3H]hypoxanthine incorporation; type: functional, organism-based
Plasmodium falciparum [2] = assay: Antiplasmodial activity against chloroquine-sensitive Plasmodium falciparum D10 by [3H]hypoxanthine incorporation; type: functional, organism-based
Plasmodium falciparum [3] = assay: Antiplasmodial activity against chloroquine-resistant Plasmodium falciparum K1 by [3H]hypoxanthine incorporation; type: functional, organism-based
Plasmodium falciparum [4] = assay: Antiplasmodial activity against chloroquine-resistant Plasmodium falciparum W2 by [3H]hypoxanthine incorporation; type: functional, organism-based
Plasmodium falciparum [5] = assay: Antiplasmodial activity against chloroquine-sensitive Plasmodium falciparum D10 by parasite lactate dehydrogenase assay; settings: D10, 72 h
[6] = Cytotoxicity against human KB cells by MTT assay; type: cell-based; settings: read-out: TC50 (the source's name)
[7] = Cytotoxicity against human lymphocytes after 48 hrs by MTT assay; type: cell-based, Lymphocyte; settings: read-out: TC50
Outline: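 Donor PBMC were separated on Ficoll-Hypaque and stimulated with 5 µg/mL PHA, then plated at 20000 cells/well. Compounds in DMSO were added 12 h later and left 48 h. Read-out was MTT formazan (2 h, 37 °C), extracted overnight in SDS/DMF buffer, with OD at 570 nm. TC50 is reported; at least two runs in triplicate.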

[8] = Cytotoxicity against mouse NSO cells after 48 hrs by MTT assay; type: cell-based; settings: read-out: TC50
Outline: (§1)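 NSO (3000 cells/well) and Daudi (300 cells/well) cells were grown in RPMI 1640 with 5% FCS. Compounds in DMSO were added 12 h after plating and left 48 h. MTT was then added (20 µL of 5 mg/mL stock, 2 h, 37 °C), followed by SDS/DMF lysis buffer overnight, with OD read at 570 nm. TC50 is reported; at least two experiments in triplicate.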

[9] = Cytotoxicity against human Daudi cells after 48 hrs by MTT assay; type: cell-based; settings: read-out: TC50; outline: as §1
Plasmodium chabaudi [10] = assay: Antimalarial activity against Plasmodium chabaudi AS infected CD1 mice (Mus musculus) assessed as suppression of parasitaemia at 50mg/kg, perorally after 4 days; type: functional
Outline: (§2)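 Female CD1 mice (20–25 g) got 0.2 mL i.v. of donor blood diluted to 1% parasitaemia (1 × 10^7 infected erythrocytes/mL). Oral dosing started 2–4 h post-inoculation as a 0.2 mL bolus once daily for 4 days, in 10% Tween-80/EtOH plus sterile PBS. On day 5, Giemsa-stained smears were read by microscopy. % suppression = [(C−T)/C]×100; five mice per group.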

Aspergillus fumigatus [11] = assay: Antifungal activity against Aspergillus fumigatus; type: functional
Pichia kudriavzevii = assay: Antifungal activity against Candida krusei ATCC 6258; type: functional
Cryptococcus neoformans = assay: Antifungal activity against Cryptococcus neoformans; type: functional
Candida parapsilosis = assay: Antifungal activity against Candida parapsilosis ATCC 22019; type: functional; settings: Lodderomyces parapsilosis
Aspergillus flavus = assay: Antifungal activity against Aspergillus flavus ATCC 204304; type: functional
Candida albicans = assay: Antifungal activity against Candida albicans; type: functional
Plasmodium berghei [12] = assay: Reduced parasitemia in Plasmodium berghei ANKA infected CD1 mice (Mus musculus) at 10 mg/kg peroral dose after 4 days; type: functional; set-up: scale not given: the % may be the effect or the level left; settings: route oral; outline: as §2
Plasmodium chabaudi [13] = assay: Antimalarial activity against Plasmodium chabaudi AS infected CD1 mice (Mus musculus) assessed as suppression of parasitaemia at 10 mg/kg, perorally after 4 days; type: functional; settings: route oral; outline: as §2
Aspergillus fumigatus [14] = assay: Antifungal activity against itraconazole resistant Aspergillus fumigatus; type: functional
Plasmodium berghei [15] = assay: Reduced parasitemia in Plasmodium berghei ANKA infected CD1 mice (Mus musculus) at 150 mg/kg peroral dose after 4 days; type: functional; set-up: scale not given: the % may be the effect or the level left; settings: route oral; outline: as §2
[16] = Lipophilicity, Log D at pH 5.5; type: physicochemical; settings: buffer
Plasmodium berghei [17] = assay: Reduced parasitemia in Plasmodium berghei ANKA infected CD1 mice (Mus musculus) at 30 mg/kg dose after 4 days; set-up: scale not given: the % may be the effect or the level left
[18] = Lipophilicity, Log D at pH 7.4; type: physicochemical; settings: buffer
[19] = Lipophilicity, Log D at pH 7.2; type: physicochemical; settings: buffer

SMILES | pIC50 (Plasmodium falciparum [1]) | pIC50 (Plasmodium falciparum [3]) | pIC50 (Plasmodium falciparum [4]) | pIC50 (Plasmodium falciparum [5]) | CC50 [6] | also measured
CCN(CC)Cc1ccc(C(c2cccc(Cl)c2)n2cncn2)cc1 (racemic) | < 5.00 | 5.43 | < 5.00 | – | – | pIC50 (Plasmodium falciparum [2]): < 5.00
Clc1ccc2c(C(c3ccc(CN4CCCC4)cc3)n3ccnc3)ccnc2c1 (racemic) | 5.74 | 6.13 | 5.93 | 5.79 | – | –
Clc1cccc(C(c2ccc(CN3CCCC3)cc2)(c2ccccn2)n2ccnc2)c1 (racemic) | 6.46 | 6.81 | 6.80 | 6.21 | 27200 nM | –
Clc1cccc(C(c2ccnc3ccccc23)n2ccnc2)c1 (racemic) | < 5.00 | 5.37 | < 5.00 | – | – | pIC50 (Plasmodium falciparum [2]): < 5.00
Clc1ccc(C(c2ccccc2)(c2ccc(CN3CCOCC3)cc2)n2ccnc2)cc1 (racemic) | 6.25 | – | – | 6.14 | – | CC50 at 48 h [7]: 13300 nM; CC50 at 48 h [8]: 16000 nM; CC50 at 48 h [9]: 15600 nM
Clc1ccc(C(c2ccccc2)(c2ccc(CN3CCCC3)cc2)N2CCNCC2)cc1 (racemic) | 5.42 | 5.45 | 5.81 | – | 20900 nM | pIC50 (Plasmodium falciparum [2]): < 5.00
Clc1cccc(C(c2ccc(CN3CCCC3)cc2)(c2nccs2)n2ccnc2)c1 (racemic) | 6.50 | 7.18 | 5.73 | 6.32 | – | CC50 at 48 h [7]: 80500 nM; CC50 at 48 h [8]: 52900 nM; CC50 at 48 h [9]: 57500 nM; Activity (Plasmodium chabaudi [10]): 73.1%
Clc1ccc(C(c2ccccc2)(c2ccc(CN3CCNCC3)cc2)n2ccnc2)cc1 (racemic) | 7.26 | – | – | 7.08 | – | CC50 at 48 h [7]: 13700 nM; CC50 at 48 h [8]: 16200 nM; CC50 at 48 h [9]: 15800 nM
Clc1cccc(C(c2ccc(CN3CCNCC3)cc2)n2ccnc2)c1 (racemic) | 6.39 | 6.45 | 6.49 | 6.29 | – | –
c1ccc2c(C(c3ccc(CN4CCCC4)cc3)n3ccnc3)ccnc2c1 (racemic) | 5.30 | 6.42 | 5.75 | 5.13 | – | –
Fc1ccc(C(c2ccc(CN3CCCC3)cc2)(c2ccnc3cc(Cl)ccc23)n2ccnc2)cc1 (racemic) | 7.17 | 7.17 | 8.70 | 7.07 | 33000 nM | MIC (Aspergillus fumigatus [11]): > 32 µg/mL; MIC (Pichia kudriavzevii): > 32 µg/mL; MIC (Cryptococcus neoformans): > 32 µg/mL; MIC (Candida parapsilosis): > 32 µg/mL; MIC (Aspergillus flavus): > 32 µg/mL; MIC (Candida albicans): 8 µg/mL (≈ 16.1 µM); Activity (Plasmodium chabaudi [10]): 99.4%
Fc1ccc(C(c2ccc(Cl)cc2)(c2ccc(CN3CCCC3)cc2)n2ccnc2)cc1 (racemic) | 7.09 | 6.42 | 8.82 | 6.93 | 8200 nM | –
CC(C)(C)OC(=O)N1CCN(Cc2ccc(C(c3cccc(Cl)c3)n3ccnc3)cc2)CC1 (racemic) | 5.39 | 5.97 | 5.82 | 5.28 | – | –
CCN(CC)Cc1ccc(C(c2ccccc2)(c2ccc(Cl)cc2)n2ccnc2)cc1 (racemic) | – | 9.32 | 7.38 | 6.38 | – | –
Clc1ccc(C(c2ccc(CN3CCCC3)cc2)(c2nccs2)n2ccnc2)cc1 (racemic) | 6.75 | 6.74 | 7.10 | 6.52 | 64200 nM | –
CCN(CC)CCCC(C)Nc1ccnc2cc(Cl)ccc12 (centres undefined) [CHLOROQUINE] | – | – | – | – | 207000 nM | Activity (Plasmodium berghei [12]): 89.1%; Activity (Plasmodium chabaudi [13]): 100%
Clc1ccccc1C(c1ccccc1)(c1ccccc1)n1ccnc1 [CLOTRIMAZOLE] | – | – | – | – | 88100 nM | MIC (Aspergillus fumigatus [11]): 4 µg/mL (≈ 11.6 µM); MIC (Pichia kudriavzevii): 2 µg/mL (≈ 5.8 µM); MIC (Aspergillus fumigatus [14]): 4 µg/mL (≈ 11.6 µM); MIC (Cryptococcus neoformans): 2 µg/mL (≈ 5.8 µM); MIC (Candida parapsilosis): 2 µg/mL (≈ 5.8 µM); MIC (Aspergillus flavus): 4 µg/mL (≈ 11.6 µM); MIC (Candida albicans): 0.03 µg/mL (≈ 0.087 µM); Activity (Plasmodium chabaudi [10]): 6%; Activity (Plasmodium berghei [15]): 28.3%
Clc1ccc(C(c2ccc(CN3CCCC3)cc2)(c2cccs2)n2ccnc2)cc1 (racemic) | 5.45 | 5.75 | 5.17 | 5.87 | – | –
Clc1ccc(C(c2ccccc2)(c2ccc(CN3CCCC3)cc2)n2ccnc2)cc1 (racemic) | – | – | – | – | – | MIC (Aspergillus fumigatus [11]): > 32 µg/mL; CC50 at 48 h [7]: 70300 nM; MIC (Pichia kudriavzevii): 16 µg/mL (≈ 37.4 µM); MIC (Cryptococcus neoformans): 32 µg/mL (≈ 74.8 µM); MIC (Candida parapsilosis): 32 µg/mL (≈ 74.8 µM); MIC (Aspergillus flavus): > 32 µg/mL; MIC (Candida albicans): 32 µg/mL (≈ 74.8 µM); CC50 at 48 h [8]: 51500 nM; CC50 at 48 h [9]: 58500 nM; logD [16]: 1.72; Activity (Plasmodium chabaudi [10]): 94.8%; Activity (Plasmodium berghei [17]): 37.6%; logD [18]: 3.33; logD [19]: 3.13
CCN(CC)Cc1ccc(C(c2cccc(Cl)c2)n2ccnc2)cc1 (racemic) | 5.89 | 6.55 | 6.34 | 5.72 | – | –
Clc1cccc(C(c2ccc(CN3CCCC3)cc2)(c2cccs2)n2ccnc2)c1 (racemic) | 5.37 | 5.90 | 5.98 | 5.14 | – | –
Clc1ccc2c(C(c3ccccc3)(c3ccc(CN4CCCC4)cc3)n3ccnc3)ccnc2c1 (racemic) | 6.83 | 7.22 | 8.00 | 6.77 | 51800 nM | –
Clc1cccc(C(c2ccc(CN3CCCC3)cc2)(c2ccoc2)n2ccnc2)c1 (racemic) | 7.00 | – | 6.78 | 6.62 | – | –
Clc1ccc(C(c2ccc(CN3CCCC3)cc2)(c2ccc(CN3CCCC3)cc2)n2ccnc2)cc1 | 7.58 | 7.93 | 7.41 | 7.32 | – | MIC (Aspergillus fumigatus [11]): > 32 µg/mL; CC50 at 48 h [7]: 68500 nM; MIC (Pichia kudriavzevii): > 32 µg/mL; MIC (Cryptococcus neoformans): > 32 µg/mL; MIC (Candida parapsilosis): > 32 µg/mL; MIC (Aspergillus flavus): > 32 µg/mL; MIC (Candida albicans): > 32 µg/mL; CC50 at 48 h [8]: 47000 nM; CC50 at 48 h [9]: 58700 nM; logD [16]: 0.67; Activity (Plasmodium chabaudi [10]): 94%; logD [18]: 1.56; logD [19]: 1.4
Clc1cccc(C(c2ccncc2)(c2ccc(CN3CCCC3)cc2)n2ccnc2)c1 (racemic) | 6.23 | 6.29 | 6.38 | 5.91 | – | –
Clc1ccc(C(c2ccccc2)(c2ccc(CN3CCCC3)cc2)n2cnc3ccccc32)cc1 (racemic) | 6.42 | 7.64 | 6.42 | 5.99 | – | –
